{"source": "ChEMBL document CHEMBL3856209", "about": "“Novel pyrazolopyridine derivatives as potential angiogenesis inhibitors: Synthesis, biological evaluation and transcriptome-based mechanistic analysis” (Eur J Med Chem, 2016)", "key": {"HUVEC [1]": {"tested_on": "HUVEC", "test": "Effect on ASPM gene expression in serum-starved HUVEC after 6 hrs by microarray analysis relative to control", "type": "functional, Homo sapiens", "method_in_brief": "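Serum-starved confluent HUVEC treated with 2 μM compound or DMSO in 2.5% FBS for 6 h or 24 h; RNA hybridized to Illumina Human-HT12 arrays. Data background-corrected, vst-transformed and rsn-normalized. Differential probes called by moderated paired t-test (limma) at p < 0.05 and log2 fold change >|0.5| vs DMSO.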"}, "HUVEC [2]": {"tested_on": "HUVEC", "test": "Effect on KIF22 gene expression in serum-starved HUVEC after 24 hrs by microarray analysis relative to control", "type": "functional, Homo sapiens", "method_in_brief": "(§1)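 Confluent, serum-starved HUVEC (pooled from 3–5 donors, passage ≤4) treated with 2 μM compound or vehicle with 2.5% FBS for 6 h or 24 h. Total RNA hybridized to Illumina Human-HT12 arrays. Data were background-corrected, vst-transformed and rsn-normalized. Hits called by moderated paired t-test versus DMSO-treated cells, p < 0.05 and log2 fold change >|0.5|.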"}, "HUVEC [3]": {"tested_on": "HUVEC", "test": "Effect on MVD gene expression in serum-starved HUVEC after 24 hrs by microarray analysis relative to control", "type": "functional, Homo sapiens", "method_in_brief": "(§2)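 Serum-starved confluent HUVEC (pooled from 3–5 donors, passage ≤4) were treated with 2 μM compound or vehicle in 2.5% FBS for 6 h or 24 h, and total RNA was isolated. Hybridization was on Illumina Human-HT12. Data were processed with bgAdjust, vst and rsn normalization. Changes versus DMSO were called by moderated paired t-test at p < 0.05 and |log2 fold change| > 0.5.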"}, "HUVEC [4]": {"tested_on": "HUVEC", "test": "Effect on FDPS gene expression in serum-starved HUVEC after 24 hrs by microarray analysis relative to control", "type": "functional, Homo sapiens", "method_in_brief": "as §1"}, "HUVEC [5]": {"tested_on": "HUVEC", "test": "Effect on PALD1 gene expression in serum-starved HUVEC after 24 hrs by microarray analysis relative to control", "type": "functional, Homo sapiens", "method_in_brief": "as §2"}, "[6]": {"test": "Downregulation of CCNB2 gene expression in serum-starved HUVEC at 2 uM after 24 hrs by qRT-PCR analysis", "type": "functional, cell-based", "details": "Homo sapiens", "method_in_brief": "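Serum-starved confluent HUVEC treated with 2 μM compound or vehicle in 2.5% FBS for 24 h. Total RNA isolated and qRT-PCR run in triplicate (95 °C 5 min; 40 cycles of 95 °C 5 s, 58 °C 20 s, 72 °C 5 s), normalized to RPS18S. Fold change vs control, n = 3.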"}}, "note": "Activity calls are given as the source filed them. No cut-off for these calls is given here.", "data": [{"smiles": "COc1ccc(Cn2nc(-c3ccccc3)c3cc(Cl)nc(N4CCNCC4)c32)cc1", "values": [{"measurement": "fold change (FC)", "setting": "HUVEC [1]", "value": 0.1684}]}, {"smiles": "COc1ccc(Cn2nc(-c3ccccc3)c3cc(Nc4ccc(N5CCN(C)CC5)cc4)nc(N4CCNCC4)c32)cc1", "values": [{"measurement": "log2FC", "setting": "HUVEC [2]", "value": -0.5297}]}, {"smiles": "COc1ccc(Cn2nc(-c3ccccc3)c3cc(Nc4ccc(N5CCN(C)CC5)cc4)nc(N4CCN(C)CC4)c32)cc1", "values": [{"measurement": "log2FC", "setting": "HUVEC [3]", "value": 1.3802}, {"measurement": "log2FC", "setting": "HUVEC [4]", "value": 0.8398}, {"measurement": "log2FC", "setting": "HUVEC [5]", "value": 0.5892}, {"measurement": "Activity", "setting": "[6]", "value": "Active"}]}]}
